Values belong to the molecule of their own block, whether it stands above or below them. Active and inactive are the calls of the source. The calls are words filed in the database; no cut-off is given here.
How the values were obtained:
Mus musculus [1] = assay: Inhibition of methacholine-induced bronchoconstriction in conscious BALB/c mouse at 5 ug, intranasally administered as single dose after 48 hrs; type: functional; set-up: scale not given: the % may be the effect or the level left
Summary of the method: (§1)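 Conscious mice given a single intranasal dose of 5 µg/animal, then challenged with methacholine to induce bronchoconstriction. Inhibition of bronchoconstriction was assessed at set times after dosing.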

Mus musculus [2] = assay: Inhibition of methacholine-induced bronchoconstriction in conscious BALB/c mouse at 5 ug, intranasally administered as single dose after 24 hrs; type: functional; set-up: scale not given: the % may be the effect or the level left; summary of the method: as §1
Mus musculus [3] = assay: Inhibition of methacholine-induced bronchoconstriction in conscious BALB/c mouse at 5 ug, intranasally administered as single dose after 5 hrs 15 mins; type: functional, organism-based; summary of the method: as §1
[4] = target: T1, Muscarinic acetylcholine receptor M2 (Homo sapiens, UniProt P08172); assay: Antagonist activity at human muscarinic acetylcholine M2 receptor expressed in CHO cells coexpressed with Gqi5 assessed as inhibition of acetylcholine-induced calcium mobilization by single concentration kinetic FLIPR assay; type: functional, cell-based; conditions: read-out: pA2 (converted)
T1 sequence (P08172 whole entry): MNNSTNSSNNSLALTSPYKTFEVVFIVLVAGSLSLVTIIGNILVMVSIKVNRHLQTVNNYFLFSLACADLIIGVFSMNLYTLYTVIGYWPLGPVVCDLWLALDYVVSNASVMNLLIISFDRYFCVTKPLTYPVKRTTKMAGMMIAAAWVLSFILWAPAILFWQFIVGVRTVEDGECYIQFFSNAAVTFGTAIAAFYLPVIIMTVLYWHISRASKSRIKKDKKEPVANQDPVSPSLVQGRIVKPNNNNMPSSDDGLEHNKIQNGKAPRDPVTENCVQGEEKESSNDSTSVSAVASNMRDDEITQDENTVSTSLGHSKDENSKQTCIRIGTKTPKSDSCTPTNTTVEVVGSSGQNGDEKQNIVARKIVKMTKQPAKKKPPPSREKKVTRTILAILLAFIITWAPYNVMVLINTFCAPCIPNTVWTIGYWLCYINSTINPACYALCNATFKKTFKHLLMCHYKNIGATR
Summary of the method: (§2)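 CHO cells stably expressing the human recombinant muscarinic receptor subtype, in a fluorometric imaging plate reader (FLIPR) assay. Read-out is inhibition of acetylcholine-mediated intracellular Ca2+ mobilization. Results are the mean of at least two determinations.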

[5] = target: T2, Muscarinic acetylcholine receptor M1 (Homo sapiens, UniProt P11229); assay: Antagonist activity at human muscarinic acetylcholine M1 receptor expressed in CHO cells assessed as inhibition of acetylcholine-induced calcium mobilization by single concentration kinetic FLIPR assay; type: functional, cell-based; conditions: read-out: pA2 (converted); summary of the method: as §2
T2 sequence (P11229 whole entry): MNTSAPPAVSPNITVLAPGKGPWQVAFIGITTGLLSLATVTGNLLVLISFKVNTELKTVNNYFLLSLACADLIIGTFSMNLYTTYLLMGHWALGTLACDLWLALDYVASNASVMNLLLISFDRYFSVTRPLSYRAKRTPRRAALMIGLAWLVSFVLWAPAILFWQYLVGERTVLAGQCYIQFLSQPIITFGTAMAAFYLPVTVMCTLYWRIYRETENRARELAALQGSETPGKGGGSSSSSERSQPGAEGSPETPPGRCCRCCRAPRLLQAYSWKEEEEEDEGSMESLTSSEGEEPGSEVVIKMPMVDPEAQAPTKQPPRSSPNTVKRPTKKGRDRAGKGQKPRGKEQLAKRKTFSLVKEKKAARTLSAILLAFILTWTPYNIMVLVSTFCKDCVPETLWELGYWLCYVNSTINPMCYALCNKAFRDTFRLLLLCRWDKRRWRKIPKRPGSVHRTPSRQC

[6] = target: Muscarinic acetylcholine receptor M3 (Homo sapiens); assay: Selectivity for human muscarinic acetylcholine M3 receptor over human muscarinic acetylcholine M2 receptor
[7] = target: T3, Muscarinic acetylcholine receptor M3 (Homo sapiens, UniProt P20309); assay: Antagonist activity at human muscarinic acetylcholine M3 receptor expressed in CHO cells assessed as inhibition of acetylcholine-induced calcium mobilization by single concentration kinetic FLIPR assay; type: functional, cell-based; conditions: read-out: pA2 (converted); summary of the method: as §2
[8] = target: Muscarinic acetylcholine receptor M1 and M3 (Homo sapiens) (UniProt P20309+P11229); assay: Selectivity for human muscarinic acetylcholine M3 receptor over human muscarinic acetylcholine M1 receptor
Summary of the method: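 Ratio of M1 to M3 potency from FLIPR functional assays measuring inhibition of acetylcholine-induced intracellular Ca²⁺ mobilization. The M3 assay used CHO cells stably expressing human recombinant M3 receptor; the M1 assay is described only as a FLIPR assay. pIC50 values are the mean of at least two determinations.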

[9] = target: T2, Muscarinic acetylcholine receptor M1; assay: Antagonist activity at human muscarinic acetylcholine M1 receptor expressed in CHO cells assessed as inhibition of acetylcholine-induced calcium mobilization by FLIPR assay; type: functional, cell-based
Summary of the method: (§3)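 Readout: inhibition of acetylcholine-mediated intracellular Ca2+ mobilization in CHO cells expressing the human receptor subtype, reported as pIC50. Values are the mean of at least two determinations, standard deviation below 0.3 unless otherwise noted.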

[10] = target: T3, Muscarinic acetylcholine receptor M3; assay: Antagonist activity at human muscarinic acetylcholine M3 receptor expressed in CHO cells assessed as inhibition of acetylcholine-induced calcium mobilization by FLIPR assay; type: functional, cell-based
Summary of the method: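 Readout: inhibition of acetylcholine-mediated intracellular Ca2+ mobilization in CHO cells stably expressing human recombinant M3 receptor, reported as pIC50. Values are the mean of at least two determinations, standard deviation below 0.3 unless otherwise noted.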

[11] = target: T1, Muscarinic acetylcholine receptor M2; assay: Antagonist activity at human muscarinic acetylcholine M2 receptor expressed in CHO cells coexpressed with Gqi5 assessed as inhibition of acetylcholine-induced calcium mobilization by FLIPR assay; type: functional, cell-based; summary of the method: as §3
[12] = Clearance in Sprague-Dawley rat at 2.2 mg/kg, iv and 4.8 mg/kg, po; type: ADME, organism-based; conditions: in vivo
[13] = Half life in Sprague-Dawley rat at 2.2 mg/kg, iv and 4.8 mg/kg, po; type: ADME, organism-based; conditions: in vivo
[14] = Volume of distribution at steady state in Sprague-Dawley rat at 2.2 mg/kg, iv and 4.8 mg/kg, po; type: ADME, organism-based; conditions: in vivo, read-out: Vdss
[15] = Antagonist activity at alpha3 nicotinic acetylcholine receptor; type: functional
Cytochrome P450 2D6 = Cytochrome P450 2D6 (Homo sapiens, UniProt P10635); assay: Inhibition of CYP2D6; type: ADME
Cytochrome P450 2C19 = Cytochrome P450 2C19 (Homo sapiens, UniProt P33261); assay: Inhibition of CYP2C19; type: ADME
[16] = Permeability across artificial membrane; type: ADME; conditions: PAMPA; read-out: permeability
[17] = Antagonist activity at alpha1 nicotinic acetylcholine receptor; type: functional
Cytochrome P450 2C9 = Cytochrome P450 2C9 (Homo sapiens, UniProt P11712); assay: Inhibition of CYP2C9; type: ADME
Cavia porcellus [18] = assay: Inhibition of acetylcholine-induced bronchoconstriction in conscious Dunkin-Hartley guinea pig assessed as enhanced pause at 2.5 ug, intratracheally administered as single dose after 4 hrs
Cavia porcellus [19] = assay: Inhibition of acetylcholine-induced bronchoconstriction in conscious Dunkin-Hartley guinea pig assessed as enhanced pause at 2.5 ug, intratracheally administered as single dose after 24 hrs
[20] = target: T4, Substance-K receptor (Homo sapiens) (UniProt P21452); assay: Inhibition of NK2 receptor at 1 uM
T4 sequence (whole entry): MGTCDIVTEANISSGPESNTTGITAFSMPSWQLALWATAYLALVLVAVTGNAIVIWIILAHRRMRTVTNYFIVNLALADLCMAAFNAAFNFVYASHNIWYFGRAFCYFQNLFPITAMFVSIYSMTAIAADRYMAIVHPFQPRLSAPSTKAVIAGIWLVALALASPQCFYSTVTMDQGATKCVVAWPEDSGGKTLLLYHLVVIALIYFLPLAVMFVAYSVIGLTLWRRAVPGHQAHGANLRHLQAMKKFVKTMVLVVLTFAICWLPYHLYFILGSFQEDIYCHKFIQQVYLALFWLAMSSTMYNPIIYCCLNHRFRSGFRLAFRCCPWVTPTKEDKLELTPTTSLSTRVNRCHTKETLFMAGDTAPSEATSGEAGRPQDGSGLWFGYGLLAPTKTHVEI

T3 sequence (P20309 whole entry): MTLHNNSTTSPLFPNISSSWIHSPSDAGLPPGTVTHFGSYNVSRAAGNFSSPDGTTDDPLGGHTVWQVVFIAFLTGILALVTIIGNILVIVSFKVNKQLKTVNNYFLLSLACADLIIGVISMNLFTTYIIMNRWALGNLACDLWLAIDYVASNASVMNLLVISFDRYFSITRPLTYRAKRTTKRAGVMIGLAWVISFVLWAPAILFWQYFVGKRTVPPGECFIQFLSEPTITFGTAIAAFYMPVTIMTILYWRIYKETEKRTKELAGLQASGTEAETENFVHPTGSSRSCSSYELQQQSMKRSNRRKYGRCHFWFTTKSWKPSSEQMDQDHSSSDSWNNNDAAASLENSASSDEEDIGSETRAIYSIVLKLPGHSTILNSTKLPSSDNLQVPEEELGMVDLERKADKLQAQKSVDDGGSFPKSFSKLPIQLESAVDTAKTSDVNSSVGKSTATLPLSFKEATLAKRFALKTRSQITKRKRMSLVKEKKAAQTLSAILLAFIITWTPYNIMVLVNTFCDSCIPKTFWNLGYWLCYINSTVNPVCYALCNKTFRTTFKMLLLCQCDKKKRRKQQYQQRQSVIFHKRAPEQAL
Sequence of Muscarinic acetylcholine receptor M1 and M3 (Homo sapiens) (P20309 whole entry, looked up, one chain of several): as the sequence (P20309 whole entry) above
Sequence of Cytochrome P450 2C19 (P33261 whole entry): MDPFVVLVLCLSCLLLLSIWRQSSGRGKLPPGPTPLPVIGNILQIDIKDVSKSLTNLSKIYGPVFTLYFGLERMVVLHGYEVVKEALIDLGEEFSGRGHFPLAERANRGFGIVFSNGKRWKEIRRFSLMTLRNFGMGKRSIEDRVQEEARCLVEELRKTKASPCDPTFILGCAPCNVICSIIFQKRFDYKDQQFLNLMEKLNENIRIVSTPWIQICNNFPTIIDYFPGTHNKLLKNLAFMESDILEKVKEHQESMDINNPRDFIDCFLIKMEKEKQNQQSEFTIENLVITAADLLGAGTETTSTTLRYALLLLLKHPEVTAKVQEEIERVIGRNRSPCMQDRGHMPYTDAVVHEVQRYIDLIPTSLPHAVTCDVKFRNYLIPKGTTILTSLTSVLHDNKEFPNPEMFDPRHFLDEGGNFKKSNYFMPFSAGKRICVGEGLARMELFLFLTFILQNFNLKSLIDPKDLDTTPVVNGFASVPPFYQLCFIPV
Sequence of Cytochrome P450 2C9 (P11712 whole entry): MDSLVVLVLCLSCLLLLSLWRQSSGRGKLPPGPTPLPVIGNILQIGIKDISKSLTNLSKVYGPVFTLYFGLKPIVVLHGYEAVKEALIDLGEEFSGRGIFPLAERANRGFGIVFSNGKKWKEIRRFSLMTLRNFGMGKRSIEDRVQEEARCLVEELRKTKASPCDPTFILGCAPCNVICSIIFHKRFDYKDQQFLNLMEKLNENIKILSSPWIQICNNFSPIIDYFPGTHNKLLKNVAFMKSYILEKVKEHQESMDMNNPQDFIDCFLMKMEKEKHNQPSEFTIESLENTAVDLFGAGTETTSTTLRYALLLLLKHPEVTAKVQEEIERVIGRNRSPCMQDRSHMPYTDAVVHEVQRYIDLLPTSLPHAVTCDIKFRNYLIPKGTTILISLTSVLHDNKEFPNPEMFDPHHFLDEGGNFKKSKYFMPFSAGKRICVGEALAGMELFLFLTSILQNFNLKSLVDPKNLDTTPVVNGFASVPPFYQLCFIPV
Sequence of Cytochrome P450 2D6 (P10635 whole entry): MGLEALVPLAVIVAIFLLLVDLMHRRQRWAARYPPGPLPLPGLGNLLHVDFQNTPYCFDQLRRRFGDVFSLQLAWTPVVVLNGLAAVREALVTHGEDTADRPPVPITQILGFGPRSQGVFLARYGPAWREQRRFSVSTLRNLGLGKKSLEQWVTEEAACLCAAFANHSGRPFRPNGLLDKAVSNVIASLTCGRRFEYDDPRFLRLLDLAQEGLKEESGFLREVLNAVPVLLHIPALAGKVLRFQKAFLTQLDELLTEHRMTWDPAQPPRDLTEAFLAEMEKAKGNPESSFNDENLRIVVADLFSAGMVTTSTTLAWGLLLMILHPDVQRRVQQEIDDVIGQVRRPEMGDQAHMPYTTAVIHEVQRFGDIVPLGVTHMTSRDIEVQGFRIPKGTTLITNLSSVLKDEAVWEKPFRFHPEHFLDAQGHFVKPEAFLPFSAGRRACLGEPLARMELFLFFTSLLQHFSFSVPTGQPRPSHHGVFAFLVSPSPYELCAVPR

Compound: Cc1cn2cc(CNC(=O)[C@H](Cc3ccc(O)cc3)NC(=O)Nc3ccc(C(=O)OC(C)C)cc3)[n+](Cc3ccc4ccccc4c3)c2s1.O=C([O-])C(F)(F)F
Activity (Mus musculus [1]): > 60%
Activity (Mus musculus [2]): > 80%
Activity (Mus musculus [3]): Active
Kb [4]: 1.58 nM
Kb [5]: 0.794 nM
pA2 [6]: 10.6
Kb [7]: 0.0251 nM
Selectivity ratio [8]: 30

Compound: CCOC(=O)c1ccc(NC(=O)N[C@@H](Cc2ccc(O)cc2)C(=O)NC2CCN(Cc3ccc(O)cc3)C2)cc1 (stereo not given in full)
IC50 [9]: 2000 nM
IC50 [10]: 20 nM
Selectivity ratio [8]: 100
IC50 [11]: 158 nM

Compound: CCOC(=O)c1ccc(NC(=O)N[C@@H](Cc2ccc(O)cc2)C(=O)N[C@H]2CCN(Cc3ccc(O)cc3)C2)cc1
IC50 [9]: 1000 nM
IC50 [10]: 15.8 nM
Selectivity ratio [8]: 80
IC50 [11]: 126 nM

Compound: CC(C)OC(=O)c1ccc(NC(=O)N[C@@H](Cc2ccc(O)cc2)C(=O)N[C@H]2CCC[N+](C)(Cc3cccc(O)c3)C2)cc1.[I-] (stereo not given in full)
clearance [12]: 15 mL/min/kg
Activity (Mus musculus [1]): > 30%
half-life [13]: 1.1 h
Vd [14]: 0.55 L/kg
pIC50 [15]: 6.1
Activity (Mus musculus [2]): > 80%
Activity (Mus musculus [3]): Active
IC50 (Cytochrome P450 2D6): 3980 nM
IC50 (Cytochrome P450 2C19): > 10000 nM
Kb [4]: 1 nM
Papp [16]: < 0.3 ×10⁻⁶ cm/s
pIC50 [17]: 6.1
IC50 (Cytochrome P450 2C9): > 10000 nM

Compound: Cc1cn2cc(CNC(=O)[C@H](Cc3ccc(O)cc3)NC(=O)Nc3ccc(C(=O)OC4CCCCC4)s3)[n+](Cc3ccc4ccccc4c3)c2s1.[I-]
inhibition (INH) (Cavia porcellus [18]): 93%
Kb [4]: 0.2 nM
Kb [5]: 0.316 nM
Kb [7]: 0.0126 nM
Selectivity ratio [8]: 25
inhibition (INH) (Cavia porcellus [19]): 88%
inhibition [20]: 74%

More lines, now with the values ahead:

IC50 [9]: 3980 nM
IC50 [10]: 1580 nM
IC50 [11]: 1580 nM
Compound: CCOC(=O)c1ccc(NC(=O)N[C@@H](Cc2ccc(O)cc2)C(=O)N[C@@H]2CCN(Cc3ccc(O)cc3)C2)cc1

IC50 [9]: 20000 nM
IC50 [10]: 20000 nM
IC50 [11]: 20000 nM
Compound: CCOC(=O)c1ccc(NC(=O)N[C@H](Cc2ccc(O)cc2)C(=O)N[C@@H]2CCN(Cc3ccc(O)cc3)C2)cc1

IC50 [9]: 12600 nM
IC50 [10]: 3160 nM
IC50 [11]: 5010 nM
Compound: CCOC(=O)c1ccc(NC(=O)N[C@H](Cc2ccc(O)cc2)C(=O)N[C@H]2CCN(Cc3ccc(O)cc3)C2)cc1

From ChEMBL document CHEMBL1156633, “Discovery of novel and long acting muscarinic acetylcholine receptor antagonists” (J Med Chem, 2008)
